Screens as filed in PubChem BioAssay.
FN deposit inh – fibronectin deposition inhibition; AID 743247; hit rate 0.086% among 350,000; inhibition, % at 12.6 µM; AH1F fibroblasts, Alexa488-fibronectin deposition fluorescence, overnight;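 active = mean inhibition across replicates of 30% or more, regardless of how many single replicates reach that level; inconclusive = mean under 30% yet at least half of replicates reach 30%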;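 note: positive control wells lacked labelled fibronectin entirely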
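Measured by – fluorescence 485/525 nm · System – AH1F fibroblast monolayer, labelled fibronectin deposition · Amount – 10000 cells per well · Buffer or medium – serum-reduced DMEM (2% serum) · Doses – single dose, pinned · Also added – fluorescent fibronectin at 24 nM final · Schedule – 1 h cell attachment, overnight exposure to compound and label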
FGF22 binding – shifts melting point of recombinant human FGF22; AID 651658; activity (Tm shift, normalised), % at 9.99 µM; recombinant FGF22 thermal shift, SYPRO orange fluorescence; percent of sucrose octasulfate shift, DMSO zero; hit rate 1.5% among 340,000;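 active = mean Tm shift, scaled 0 neutral to 100 positive control, at about 1.3% or above, every replicate too, limit read from the data; inconclusive = no clear call, values can overlap the other calls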
Target sequence (Q9HCT0 whole entry, looked up): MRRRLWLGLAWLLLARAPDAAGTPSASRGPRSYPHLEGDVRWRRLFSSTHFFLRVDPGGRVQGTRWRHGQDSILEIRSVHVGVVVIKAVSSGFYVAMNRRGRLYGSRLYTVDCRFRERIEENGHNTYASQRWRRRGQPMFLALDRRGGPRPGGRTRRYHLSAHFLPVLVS
DENV2 CPE rescue – protects cells from dengue virus 2 cytopathic effect; DENV2-infected cells, cytopathic effect rescue, plate reader; CPE inhibition, % at 9.99 µM; hit rate 1.7% among 350,000; in the data active = CPE inhibition above about 20%, passing the limit was not always enough; inconclusive = no clear call, values can overlap the other calls; tested in BHK-21 cells;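 note: 0% = median of neutral control wells and 100% = median of positive control wells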
ARNT TACC3 PPI – disrupts binding between human ARNT and TACC3. Q9Y6A5. AlphaScreen His-ARNT PAS-B/GST-TACC3 binding, luminescence; TACC3 fragment carries E629A point mutation. inhibition, % at 9.99 µM. hit rate 0.66% among 390,000. AID 623870;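 active = mean inhibition of replicates at least 50% and at least half of replicates each reaching 50%; inconclusive = half or more replicates reach 50% but mean below 50%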;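 note: 0% = complete ARNT plus TACC3 wells and 100% = ARNT alone without TACC3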
Xi reactivation – reactivates the inactive X chromosome in mouse fibroblasts. XiGFP mouse fibroblasts, % GFP-positive cells imaging, 3 d; cells co-treated with 5-aza-dC sensitizer; scaled so ellipticine positive control = 100%. activation, % at 7.58 µM. hit rate 0.055% among 360,000;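 active = mean normalized replicate activation at least 10% and every replicate at or above 10%; inconclusive = only one of the two criteria met; inactive = mean below 10% and not all replicates reach 10%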;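 note: 0% = median of on-plate neutral control wells and 100% = ellipticine 6 µM median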
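Material: XiGFP fibroblasts, SV40-immortalized; Buffer or medium: DMEM containing 5-aza-dC; Compound dosing: single point; Times: 3 days compound exposure.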
SIRT5 inh – blocks human SIRT5 desuccinylation of peptide; Q9NXA8; Purified SirT5, succinyl-peptide AMC, trypsin-coupled fluorescence; inhibition, % at 15 µM; hit rate 1.1% among 330,000; in the data active = inhibition above about 15%; inconclusive = no clear call, values can overlap the other calls
Target sequence (Q9NXA8 whole entry, looked up): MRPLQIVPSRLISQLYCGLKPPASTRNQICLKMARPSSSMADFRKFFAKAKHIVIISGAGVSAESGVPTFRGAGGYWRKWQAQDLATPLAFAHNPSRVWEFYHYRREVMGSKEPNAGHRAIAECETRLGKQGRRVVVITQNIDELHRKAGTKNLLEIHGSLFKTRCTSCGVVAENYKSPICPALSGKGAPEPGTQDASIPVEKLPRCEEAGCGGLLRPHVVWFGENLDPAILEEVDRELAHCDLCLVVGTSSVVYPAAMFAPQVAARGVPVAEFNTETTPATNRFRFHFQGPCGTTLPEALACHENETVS
An asterisk follows results filed as active; ? = inconclusive; . = no result shown. This is a sample that favours compounds with a hit; in the whole collection about 3.8% have one here.

SMILES	FN deposit inh	FGF22 binding	DENV2 CPE rescue	ARNT TACC3 PPI	Xi reactivation	SIRT5 inh
Nc1nnc(CC(=O)N/N=C\c2cc([N+](=O)[O-])ccc2O)s1	-5	0	4	65*	0	3
Cc1ccc2nc(NC(=O)CSCC(=O)Nc3cc(C)on3)sc2c1	3	0	?	33	0	-8
CCCNC(=O)N(C)C[C@@H]1Oc2cc(C#CCN(C)C)ccc2S(=O)(=O)N([C@@H](C)CO)C[C@@H]1C	0	1	1	10	0	7
COc1ccc([C@H]2C[C@@H](O)[C@H](n3cc(COC(=O)c4ccccc4)nn3)CN2Cc2cccs2)cc1	1	1	56*	.	0	8
Cc1cccc(C(=O)NC(=S)NNC(=O)c2ccccc2Cl)c1	-5	0	-5	17	0	-1
C[C@H](CO)N1C[C@H](C)[C@@H](CN(C)C(=O)Cc2ccccc2)OCCCC[C@H](C)Oc2ccc(NS(=O)(=O)c3cn(C)cn3)cc2C1=O	.	0	-7	1	0	0
CC(C)(C)OC(=O)N1CCC[C@H]1C(=O)N1CCC[C@H]1C(=O)NCc1ccc(F)cc1F	-4	0	-1	.	0	17*
Cc1ccccc1NC1=C/C(=N\S(=O)(=O)c2cccs2)c2ccccc2C1=O	52*	.	.	16	.	.
O=C(CSc1ccc(-c2ccccn2)nn1)Nc1ccc(F)c(F)c1	7	0	0	43	1	-1
CC(=O)N(C)C[C@H]1Oc2ccc(N(C)C)cc2C(=O)N(C)C[C@@H]1C	6	.	.	.	0	.
O=S(=O)(N[C@@H]1CC[C@@H](CCn2cc(Cc3ccccc3)nn2)O[C@H]1CO)c1ccccc1F	-8	1	-1	-4	0	20*
COc1ccc2cc(CN(Cc3ccco3)C(=S)NCC3CCCO3)c(=O)[nH]c2c1 (stereo not given)	3	0	2	-3	0	3
CC1=NN(c2cccc(C(=O)O)c2)C(=O)/C1=C\C=C/c1ccccc1	.	43*	1	.	2	-2
O=C(C[C@H]1CC[C@@H]2[C@H](COC[C@@H](O)CN2S(=O)(=O)c2ccccc2)O1)NCC1CCCCC1	.	0	1	7	.	100*
N/C(=N\OC(=O)/C=C/c1ccccc1)c1cccnc1	0	43*	4	-3	0	-2
Oc1c(N=Nc2nn[nH]n2)ccc2ccccc12	2	1	69*	.	0	6
CN(C)CCCNS(=O)(=O)c1ccc(N2CCC(c3ccc(Cl)cc3)=N2)cc1	41*	.	.	.	.	.
C[C@H]1CN([C@@H](C)CO)C(=O)c2cccc(NC(=O)NC3CCCCC3)c2O[C@@H]1CN(C)Cc1ccc(Cl)c(Cl)c1	.	0	-6	0	0	6
O=C(O)c1cccc(-c2csc(C(O)c3cccc(Cl)c3)n2)c1 (stereo not given)	-8	1	46*	.	0	-3
CCN(C[C@@H]1N[C@@H](CO)[C@H]1c1ccc(-c2ccccc2)cc1)C(=O)COC	3	0	24*	11	0	8
C=CCOC(=O)[C@@H]1[C@H]2C(=O)O[C@H](c3ccccc3)[C@H](c3ccccc3)N2[C@H](c2ccc(OCCOC(=O)[C@@H]3C[C@@H]4C(=O)N[C@@H](Cc5ccccc5)C(=O)N4[C@@H]3c3ccc(O)cc3)cc2)[C@@]12C(=O)Nc1ccc(I)cc12	.	0	-5	9	.	19*
CO[C@@H](CN(C)C(=O)C1CCOCC1)[C@H](C)CN(C(=O)Nc1ccc(F)cc1)[C@@H](C)CO	-18	0	-4	-8	0	-2
C[C@@H]1CCCCO[C@@H](CN(C)C(=O)Nc2ccc(C(F)(F)F)cc2)[C@@H](C)CN([C@H](C)CO)C(=O)c2cc(NC(=O)Nc3ccc(F)cc3)ccc2O1	-11	0	6	.	0	1
Cc1ccsc1/C=N/Nc1ncnc2nc[nH]c12	3	0	-2	58*	0	-1
C[C@H](O)C#Cc1cnc2c(c1)C(=O)N([C@H](C)CO)C[C@H](C)[C@@H](CN(C)C(=O)c1ccc(F)cc1)O2	.	0	8	-6	0	-3
SMILES	FN deposit inh	FGF22 binding	DENV2 CPE rescue	ARNT TACC3 PPI	Xi reactivation	SIRT5 inh
Cc1ccc(S(=O)(=O)Nc2ccc3c(c2)C(=O)N([C@H](C)CO)C[C@H](C)[C@H](CN(C)S(=O)(=O)c2c(C)noc2C)OCCCC[C@@H](C)O3)cc1	-5	0	-7	-1	0	3
Cc1nnc(SCC(=O)NC(=O)Nc2ccc3c(c2)OCCO3)s1	-15	43*	7	.	0	-4
CC(C)NC(=O)N[C@@H]1C=C[C@H](CC(=O)NC2Cc3ccccc3C2)O[C@@H]1CO	1	-1	4	2	0	-6
CCC(=O)N1CC2(C1)[C@@H](c1ccc(-c3cccc(C)c3)cc1)[C@@H](CO)N2S(C)(=O)=O	-6	0	27*	.	0	-5
CCCC(=O)Nc1ccc2c(c1)C(=O)N(C)C[C@H](OC)[C@H](C)CN(Cc1ccc(-c3ccccn3)cc1)[C@@H](C)CO2	11	0	28*	2	0	.
CN(C)C(=O)[C@@H]1[C@@H](CO)[C@@H]2Cn3c(ccc(C4=CCCCC4)c3=O)[C@@H]2N1Cc1ccccn1	.	0	1	0	0	-8
CCC(=O)N1[C@H](CO)[C@@H]2c3ccccc3N(C(=O)Nc3ccccc3Cl)C[C@@H]21	.	.	.	8	0	.
O=C(C[C@@H]1CC[C@@H]2[C@H](COC[C@@H](O)CN2C(=O)C2CC2)O1)NCc1ccncc1	-1	0	4	-7	0	-1
CCN1[C@@H]2c3ccc(-c4cccnc4)c(=O)n3C[C@@H]2[C@@H](CO)[C@@H]1C(=O)NCCc1cn(C)cn1	.	0	-3	-38	1	1
CCOc1cccc(C(=O)Nc2cccc(C(C)=O)c2)c1	-1	.	.	.	0	.
